Tests used:
[1] = biological target: Cholinesterase (Equus caballus) (UniProt P81908); experiment: Reversible inhibition of horse serum BChE at Ki using 25 mM of butyrylthiocholine as substrate preincubated for 1 min followed by substrate addition by spectrophotometry relative to control
Cholinesterase = Cholinesterase (Equus caballus, UniProt P81908); experiment: Inhibition of horse serum BChE using butyrylthiocholine as substrate by spectrophotometry
Procedure, shortened: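 Initial rates monitored continuously at 412 nm (ε 14,150 M-1 cm-1), background from no-enzyme reaction. KI from dependence of observed rate constant on inhibitor concentration (typically twelve); at least three determinations averaged.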

[2] = biological target: Cholinesterase (Equus caballus) (UniProt P81908); experiment: Inhibition of horse serum BChE at 500 uM using butyrylthiocholine as substrate by spectrophotometry relative to control
Procedure, shortened: (§1)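 Ellman method at 25 °C: 100 mM sodium phosphate pH 7.5, 1 mM MgCl2, 0.2 mM DTNB, BSA, 100 µM butyrylthiocholine, 2% methanol. Inhibitor 500 µM final; reaction started with equine serum BChE (10 nM final); initial rates at 412 nm. Rate divided by 2% methanol no-inhibitor control; at least three determinations with independently prepared inhibitor solutions, averaged.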

Bos taurus = species on record: Bos taurus; experiment: Inhibition of bovine pancreas alpha-chymotrypsin using N-benzoyl-l-tyrosine ethyl ester as substrate by spectrophotometry relative to control
Procedure, shortened: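 Enzyme (fresh 5 units/mL stock in ice-cold 1 mM HCl) added to start; initial rates read continuously at 256 nm, no-enzyme background subtracted. Rate with compound divided by control rate; at least two determinations with independently prepared inhibitor solutions, averaged.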

[3] = biological target: Acetylcholinesterase (Electrophorus electricus) (UniProt O42275); experiment: Inhibition of electric eel AChE at 500 uM using acetylthiocholine as substrate by spectrophotometry relative to control
Acetylcholinesterase (Electrophorus electricus), sequence (O42275 24-633 limits assumed): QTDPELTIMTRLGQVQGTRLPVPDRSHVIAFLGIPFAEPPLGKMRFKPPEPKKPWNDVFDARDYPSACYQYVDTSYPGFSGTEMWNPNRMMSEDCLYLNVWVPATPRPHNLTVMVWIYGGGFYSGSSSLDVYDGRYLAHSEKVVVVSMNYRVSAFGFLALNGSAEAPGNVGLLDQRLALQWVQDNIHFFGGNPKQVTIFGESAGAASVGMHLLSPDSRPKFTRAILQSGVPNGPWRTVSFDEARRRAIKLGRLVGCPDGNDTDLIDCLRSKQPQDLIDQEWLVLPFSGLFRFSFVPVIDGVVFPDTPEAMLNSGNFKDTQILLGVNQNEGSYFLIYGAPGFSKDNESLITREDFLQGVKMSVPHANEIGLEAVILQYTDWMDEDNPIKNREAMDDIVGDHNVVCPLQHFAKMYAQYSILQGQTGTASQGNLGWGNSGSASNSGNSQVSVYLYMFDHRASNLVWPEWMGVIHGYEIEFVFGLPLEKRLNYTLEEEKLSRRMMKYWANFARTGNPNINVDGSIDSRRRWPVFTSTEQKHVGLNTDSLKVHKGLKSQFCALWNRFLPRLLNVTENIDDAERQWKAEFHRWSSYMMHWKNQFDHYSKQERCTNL
Procedure, shortened: as §1, with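 “acetylthiocholine,” for “butyrylthiocholine,”, “AChE” for “equine serum BChE”, “rates monitored” for “rates”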

Cholinesterase (Equus caballus), sequence (P81908 whole entry): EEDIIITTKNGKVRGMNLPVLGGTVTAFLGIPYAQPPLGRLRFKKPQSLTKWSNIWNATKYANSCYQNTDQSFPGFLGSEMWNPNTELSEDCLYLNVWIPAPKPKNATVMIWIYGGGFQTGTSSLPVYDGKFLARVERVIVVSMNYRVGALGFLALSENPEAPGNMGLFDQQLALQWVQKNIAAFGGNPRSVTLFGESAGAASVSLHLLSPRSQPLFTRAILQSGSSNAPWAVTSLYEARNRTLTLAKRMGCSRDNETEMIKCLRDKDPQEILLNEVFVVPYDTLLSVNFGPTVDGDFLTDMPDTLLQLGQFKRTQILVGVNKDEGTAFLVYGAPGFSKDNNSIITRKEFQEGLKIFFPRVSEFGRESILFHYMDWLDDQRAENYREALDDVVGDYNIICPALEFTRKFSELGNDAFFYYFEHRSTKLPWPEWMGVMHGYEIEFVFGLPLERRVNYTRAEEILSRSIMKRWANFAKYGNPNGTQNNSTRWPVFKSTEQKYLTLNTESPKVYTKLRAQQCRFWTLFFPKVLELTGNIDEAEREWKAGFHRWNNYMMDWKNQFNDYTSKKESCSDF
Cholinesterase, sequence (P81908 whole entry): as above

SMILES	fold change (FC) [1]	Ki (Cholinesterase) [µM]	fold change (FC) [2]	fold change (FC) (Bos taurus)	fold change (FC) [3]
CCCCOP(=O)(OCCCC)Oc1ccccc1C	0.91	50	0.27	0.92	0.99
CCCCOP(=O)(OCCCC)Oc1ccccc1	–	45 to 80	–	–	–
CCCCOP(=O)(OCCCC)OCCc1ccccc1	0.97	53	0.11	0.89	1.02
CCCCOP(=O)(OCCCC)Oc1cc(C)c(C)c(C)c1	0.88	11	0.09	0.84	1.09
CCOP(=O)(OCC)Oc1cc(C)cc(C)c1	–	583	–	–	–
CCCCOP(=O)(OCCCC)OCc1ccc(C)cc1	0.92	14	0.04	0.92	0.87
CCCCOP(=O)(OCCCC)OCc1cccc(C)c1	0.95	24	0.12	0.94	0.86
CCCCCOP(=O)(OCCCCC)Oc1ccccc1	–	6	–	–	–
CCOP(=O)(OCC)Oc1ccccc1 [PHOSPHORIC ACID DIETHYL ESTER PHENYL ESTER]	–	1590	–	–	–
CCCCOP(=O)(OCCCC)Oc1cc(C)cc(C)c1	0.83	1	0.01	0.95	1
CCCCOP(=O)(OCCCC)Oc1ccc2ccccc2c1	0.8	1.9	0.01	0.76	1.05
CCCOP(=O)(OCCC)Oc1ccccc1	–	45 to 80	–	–	–
CCCCOP(=O)(OCCCC)Oc1ccc(C)c(C)c1	0.93	9	0.04	0.94	1.04
CCCCOP(=O)(OCCCC)OCc1ccccc1	0.92	2	0.01	0.97	1
CCOP(=O)(OCC)Oc1ccc2ccccc2c1	–	147	–	–	–
CCCCOP(=O)(OCCCC)Oc1cccc(C)c1	0.94	16	0.15	0.89	0.99
CCCCOP(=O)(OCCCC)Oc1ccc(C)cc1	0.94	8	0.02	0.96	0.89
CCCCOP(=O)(OCCCC)Oc1cccc2ccccc12	0.71	22	0.21	0.93	1.07
CCCCOP(=O)(OCCCC)OCc1ccccc1C	0.95	72	0.04	0.94	0.98

Reference: ChEMBL document CHEMBL4033639, “Synthesis, biochemical evaluation, and molecular modeling studies of aryl and arylalkyl di-n-butyl phosphates, effective butyrylcholinesterase inhibitors” (Bioorg Med Chem, 2017)
